Results from different studies.
Compare with care: the assays were run in different laboratories.
Cell line: MRC5
Effect on: cell growth or viability

For `CCOC(=O)CCn1cc(C(=O)c2ccc(F)cc2)c2cc(-c3ccc(N4CCN(C(=O)OC(C)(C)C)CC4)nc3)cnc21`, the viability was 92.1% (MTT; 10 µM, 48 h).
`O=c1c2ccccc2[se]n1-c1ccccc1` has an IC50 of 94 µM (MTT; 72 h).
For `C=CCc1cc(OC)c2c(c1)OCO2`, the IC50 was 420 µM (SRB).
`CC(C)(C)OC(=O)N1CCN(c2ccc(-c3cnc4[nH]cc(C(=O)c5ccc(F)cc5)c4c3)cc2)CC1` gave a viability of 78.7% (MTT; 10 µM, 48 h).
The IC50 of `COc1c2c(cc3c1OCO3)[C@]13C=C[C@H](OC)C[C@@H]1[N@](C2)C[C@H]3OC(=O)c1ccoc1` is reported as > 10 µM (WST-1).
`Nc1cc(Br)c(Br)cc1N` gave an IC50 of 200 µM (72 h).
For `CC1=CC(=O)c2c(O)cccc2C1=O`, the IC50 was 5.15 µM (SRB).
For `CS(=O)(=O)N1CCN(c2ccc(-c3cnc4[nH]cc(C(=O)c5ccc(F)cc5)c4c3)cn2)CC1`, the viability was 79.1% (MTT; 10 µM, 48 h).
`N.N.[Cl][Pt][Cl]` gave an EC50 of 5.8 µM (SRB).
With `Nc1cc(Cl)c(Cl)cc1N` the IC50 was > 250 µM (72 h).
`CC(C)(C)OC(=O)N1CCN(c2cc(-c3cnc4[nH]cc(C(=O)c5ccc(F)cc5)c4c3)ccn2)CC1` has a viability of 78.9% (MTT; 10 µM, 48 h).
`COc1c2c(cc3c1OCO3)[C@]13C=C[C@H](OC)C[C@@H]1[N@](C2)C[C@H]3OC(=O)c1ccc2ccccc2c1` gave an IC50 of > 10 µM (WST-1).
`CC(C)=CCOc1c2occc2cc2ccc(=O)oc12` has an IC50 of > 100 µM (MTT; 72 h).
